For experiment [1], the system named is Rattus norvegicus. Description: Inhibition of cholesterol level in triton treated Charles Foster rat at 100 mg/kg, po. The format is functional. Put shortly: (§1)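 Male Charles Foster rats (200–225 g) were used, six per group. They received Triton WR-1339 200 mg/kg i.p. together with oral compound at 100 mg/kg in 2% aqueous gum acacia, over 18 h; vehicle controls were included. Rats were then fasted overnight and bled retro-orbitally. Serum total cholesterol, phospholipids and triglyceride were assayed.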

The target of experiment [2] is T1, Peroxisome proliferator-activated receptor delta (Homo sapiens) (UniProt Q03181).
T1 sequence (whole entry): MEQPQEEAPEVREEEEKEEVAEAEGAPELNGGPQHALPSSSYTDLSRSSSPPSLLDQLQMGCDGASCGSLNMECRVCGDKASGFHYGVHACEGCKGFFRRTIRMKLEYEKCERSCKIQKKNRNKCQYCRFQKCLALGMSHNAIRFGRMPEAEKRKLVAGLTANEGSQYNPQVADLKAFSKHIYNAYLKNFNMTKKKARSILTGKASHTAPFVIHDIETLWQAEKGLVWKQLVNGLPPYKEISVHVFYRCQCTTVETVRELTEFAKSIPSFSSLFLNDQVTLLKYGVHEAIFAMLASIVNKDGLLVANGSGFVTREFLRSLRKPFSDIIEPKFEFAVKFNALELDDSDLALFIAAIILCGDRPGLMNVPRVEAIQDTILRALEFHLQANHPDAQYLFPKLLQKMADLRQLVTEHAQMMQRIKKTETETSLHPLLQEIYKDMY
Kind of experiment: Inhibition of PPARdelta at 3 uM.

In experiment [3] the test system is Rattus norvegicus. Description: Inhibition of triglyceride level in triton treated Charles Foster rat at 100 mg/kg, po. The format is functional. Put shortly:
as §1

In experiment [4] the test system is Syrian golden hamster. Description: Inhibition of HDL level in Syrian golden hamster at 300 umol/kg after 10 days. The format is functional. Conditions: Mesocricetus auratus, 240 h.
Experiment [5] relates to Rattus norvegicus. Kind of experiment: Antidiabetic activity in glucose loaded albino Sprague-Dawley rat model assessed as decrease in blood glucose level at 100 mg/kg, po. It is filed as functional. A digest of the protocol: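 Rats in groups of five were bled at baseline, then gavaged with test sample at 100 mg/kg. A glucose load of 2 g/kg was given 30 min later. Blood was collected at 30, 60, 90 and 120 min.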

Experiment [6] concerns Syrian golden hamster. Kind of experiment: Inhibition of glycerol level in Syrian golden hamster at 300 umol/kg after 10 days. The format is functional. Conditions: Mesocricetus auratus, 240 h.
Experiment [7] deals with Rattus norvegicus. Description: Antidiabetic activity in streptozotocin-induced diabetic albino Sprague-Dawley rat model assessed as decrease in blood glucose level at 100 mg/kg, po. The format is functional. A digest of the protocol: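 Overnight-fasted rats received streptozotocin 60 mg/kg i.p. in 100 mM citrate buffer, pH 4.5. After 48 h, animals with glucometer glucose of 200–400 mg/dl were grouped (n=6). Sample in 1% gum acacia was given orally at 100 mg/kg; controls received vehicle.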

Experiment [8] deals with Syrian golden hamster. Description: Inhibition of cholesterol level in Syrian golden hamster at 300 umol/kg after 10 days. It is filed as functional. To be noted: Mesocricetus auratus, 240 h.
The subject of experiment [9] is Mus musculus. Description: Antidiabetic activity in db/db mouse at 100 mg/kg after 24 hrs on day 3. The format is functional.
Experiment [10] has as its target T2, Peroxisome proliferator-activated receptor gamma (Homo sapiens, UniProt P37231).
T2 sequence (P37231 whole entry): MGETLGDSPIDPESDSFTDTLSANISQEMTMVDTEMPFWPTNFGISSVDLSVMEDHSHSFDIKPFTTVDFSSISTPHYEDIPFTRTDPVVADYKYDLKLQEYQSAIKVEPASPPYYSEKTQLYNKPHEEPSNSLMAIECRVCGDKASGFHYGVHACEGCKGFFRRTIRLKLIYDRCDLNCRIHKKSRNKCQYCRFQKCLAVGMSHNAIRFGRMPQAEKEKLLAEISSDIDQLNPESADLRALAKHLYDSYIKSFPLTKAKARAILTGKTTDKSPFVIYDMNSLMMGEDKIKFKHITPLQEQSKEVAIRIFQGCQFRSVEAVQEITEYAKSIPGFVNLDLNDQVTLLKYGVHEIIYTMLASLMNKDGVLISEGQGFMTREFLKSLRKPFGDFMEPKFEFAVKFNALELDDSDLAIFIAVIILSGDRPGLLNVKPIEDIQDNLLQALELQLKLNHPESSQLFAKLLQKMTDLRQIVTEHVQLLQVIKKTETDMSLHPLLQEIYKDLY
Kind of experiment: Binding affinity at PPARgamma.

Experiment [11] relates to Rattus norvegicus. Description: Antidiabetic activity in sucrose challenged streptozotocin-induced diabetic albino Sprague-Dawley rat model assessed as decrease in blood glucose level at 100 mg/kg, po. It is filed as functional. Put shortly:
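Diabetes was induced in overnight-fasted rats with streptozotocin 60 mg/kg i.p. in 100 mM citrate buffer, pH 4.5. Rats with glucose of 150–250 mg/dl at 48 h were selected. A sucrose load of 2.5 g/kg was given 30 min after oral dosing. Glucose was measured at 30–300 min and 24 h. Food was withheld, water allowed.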

Experiment [12] has as its system Syrian golden hamster. Kind of experiment: Inhibition of free fatty acids level in Syrian golden hamster at 300 umol/kg after 10 days. The format is functional. To be noted: Mesocricetus auratus, 240 h.
For experiment [13], the target named is T3, Peroxisome proliferator-activated receptor alpha (Homo sapiens) (UniProt Q07869).
T3 sequence (whole entry): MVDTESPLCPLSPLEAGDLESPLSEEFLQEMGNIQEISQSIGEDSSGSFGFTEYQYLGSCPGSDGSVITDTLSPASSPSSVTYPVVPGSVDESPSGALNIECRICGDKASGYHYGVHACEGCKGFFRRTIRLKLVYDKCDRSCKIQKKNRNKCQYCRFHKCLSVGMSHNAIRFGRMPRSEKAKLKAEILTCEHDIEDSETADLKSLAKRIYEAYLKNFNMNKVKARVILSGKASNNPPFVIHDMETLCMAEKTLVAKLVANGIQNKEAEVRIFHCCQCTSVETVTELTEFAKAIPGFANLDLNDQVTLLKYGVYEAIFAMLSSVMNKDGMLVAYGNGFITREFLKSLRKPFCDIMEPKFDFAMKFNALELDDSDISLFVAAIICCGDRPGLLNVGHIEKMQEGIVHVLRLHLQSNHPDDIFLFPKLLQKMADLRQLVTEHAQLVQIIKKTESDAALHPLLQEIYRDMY
Kind of experiment: Inhibition of PPARalpha at 50 uM.

Experiment [14] concerns Rattus norvegicus. Description: Inhibition of phospholipids level in triton treated Charles Foster rat at 100 mg/kg, po. It is filed as functional. A digest of the protocol: as §1
For experiment [15], the system named is Mus musculus. Description: Antidiabetic activity in db/db mouse at 100 mg/kg after 5 hrs on day 3. The format is functional.
Experiment [16] concerns Syrian golden hamster. Description: Inhibition of triglyceride level in Syrian golden hamster at 300 umol/kg after 10 days. The format is functional. Conditions: Mesocricetus auratus, 240 h.
Experiment [17] deals with Rattus norvegicus. Kind of experiment: Antidiabetic activity in sucrose loaded albino Sprague-Dawley rat model assessed as decrease in blood glucose level at 100 mg/kg, po. The format is functional. Put shortly:
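Male Sprague–Dawley rats were fasted overnight and used in groups of five. Baseline blood was taken, then test sample was gavaged at 100 mg/kg. A sucrose load of […] followed 30 min later.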

Experiment [18] concerns Syrian golden hamster. Kind of experiment: Inhibition of glucose level in Syrian golden hamster at 300 umol/kg after 10 days. It is filed as functional. Conditions: Mesocricetus auratus, 240 h.

The text below walks through data of ChEMBL document CHEMBL1142330, “Omega-(2-Naphthyloxy) amino alkanes as a novel class of anti-hyperglycemic and lipid lowering agents” (Bioorg Med Chem, 2008).

The term inhibition in vivo denotes the percentage by which the read-out fell short of the control. In general, inhibition refers to the relative decrease from the control value, in per cent. A higher inhibition goes with a response far below the control. What is called EC50 is the concentration giving half of the maximal effect. A high value points to lower potency in that assay.

Turning to `CCOC(=O)CN(CCCOc1ccc2ccccc2c1)c1ccc(OC)cc1`, the inhibition in vivo at 100 mg/kg with Rattus norvegicus [1] came out at 21.2%; with Rattus norvegicus [3], 15%; in the experiment on Rattus norvegicus [5], 25.9%; with Rattus norvegicus [7], 6.9%; with Mus musculus [9], 15.4%; in the experiment on Rattus norvegicus [11] it was 5.6%. In addition, the inhibition in vivo at 100 mg/kg in the experiment on Rattus norvegicus [14] was 26%; with Mus musculus [15] it was 12%; in the experiment with Rattus norvegicus [17], 45.4%. Besides, the inhibition in [2] amounted to 29.6%; in [13], 33.5%. Besides, the inhibition in vivo at 300 µmol/kg with Syrian golden hamster [4] was 16%; in the experiment on Syrian golden hamster [6], 7.3%; with Syrian golden hamster [8] it was 22%; in the experiment on Syrian golden hamster [12], 48%; with Syrian golden hamster [16] it was 68%; with Syrian golden hamster [18] it was 34%. In experiment [10], this compound registered an EC50 of 4.8 µM.

For `COc1ccc(NCCCOc2ccc3ccccc3c2)cc1`, the inhibition in vivo at 100 mg/kg in the experiment on Rattus norvegicus [1] was 32.4%; with Rattus norvegicus [3], 28%; in the experiment on Rattus norvegicus [5], 33.6%; in the experiment on Rattus norvegicus [7] it was 28.5%; in the experiment on Mus musculus [9], 28.9%; in the experiment with Rattus norvegicus [11], 73.8%. In addition, the inhibition in vivo at 100 mg/kg stood at 38% in the experiment with Rattus norvegicus [14], 22.4% in the experiment on Mus musculus [15] and 31% with Rattus norvegicus [17]. In addition, the figures for the inhibition in [2] and in experiment [13] were 42.6% and 44.5%, respectively. Further, the inhibition in vivo at 300 µmol/kg in the experiment with Syrian golden hamster [4] came out at 15%; in the experiment on Syrian golden hamster [6], 14%; in the experiment with Syrian golden hamster [8] it was 14%; in the experiment on Syrian golden hamster [16], 48%; with Syrian golden hamster [18] it was 31%. This compound also returned an EC50 in [10] of 33.8 µM.
